Assay type in all cases: functional, organism-based
One test relates to Candida albicans. Kind of test: Antifungal activity against Candida albicans ATCC 10231 after 48 hrs by NCCLS method. The settings on record: ATCC 10231, 48 h. The essentials:
(§1)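 Yeasts grown on Sabouraud dextrose agar; inoculum from broth culture at 28 °C for 48 h, final suspension 10^5 cells/mL in SDB. Serial dilutions from 10 mg/mL DMSO stock in triplicate per NCCLS. A595 read after incubation; IC50 derived from inhibition rate versus concentration plot. Fluconazole served as positive control.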

For another test, the system named is Geotrichum candidum. Kind of test: Antifungal activity against Geotrichum candidum AS2.498 after 48 hrs by NCCLS method. The settings on record: AS2.498, 48 h. The gist of the method:
as §1

The next test concerns Staphylococcus aureus. Briefly: Antibacterial activity against Staphylococcus aureus ATCC 6538 after 24 hrs by NCCLS method. The settings on record: ATCC 6538, 24 h. The gist of the method:
(§2)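 Bacteria grown on Mueller-Hinton agar; inoculum from broth culture at 37 °C for 24 h, final suspension 10^6 cells/mL in MHB. Serial dilutions from 10 mg/mL DMSO stock, tested in triplicate per NCCLS recommendations. Absorbance read at 595 nm after incubation. Inhibition rate plotted against concentration to give IC50. Controls were antimicrobial peptide AMP and streptomycin.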

Another test deals with Escherichia coli. Kind of test: Antibacterial activity against Escherichia coli CGMCC 1.2340 after 24 hrs by NCCLS method. The settings on record: CGMCC 1.2340, 24 h. The gist of the method: as §2
In a further test the test system is Aspergillus fumigatus. Kind of test: Antifungal activity against Aspergillus fumigatus ATCC 10894 after 48 hrs by NCCLS method. The gist of the method:
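Mould grown on potato dextrose agar; inoculum from broth culture at 28 °C for 48 h, final 10^4 mycelial fragments/mL in PDB. Compounds serially diluted from 10 mg/mL DMSO stock, triplicate wells per NCCLS. Absorbance at 595 nm after incubation; IC50 from inhibition rate plotted versus concentration. Fluconazole positive control.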

The subject of a further test is Streptococcus pneumoniae. Briefly: Antibacterial activity against Streptococcus pneumoniae CGMCC 1.1692 after 24 hrs by NCCLS method. The settings on record: CGMCC 1.1692, 24 h. The gist of the method: as §2

Activity calls are given as the source filed them. The calls are words filed in the database; no cut-off is given here.

On to `CCCCCCCC1=C(CO)[C@@H](O)[C@H]2O[C@@]2(C/C=C(\C)C(=O)O)C1=O`, for which the IC50 in the test with Candida albicans, with Geotrichum candidum, in the test with Staphylococcus aureus, in the test on Escherichia coli and with Streptococcus pneumoniae was greater than 50 µM throughout. In addition, the outcome with Aspergillus fumigatus was inactive.

In turn, `CCCCC/C=C/C1=C(COC(C)=O)[C@@H](O)[C@H]2O[C@@]2(C/C=C(\C)C(=O)O)C1=O` gave a half-maximal inhibitory concentration (IC50) in the test on Staphylococcus aureus of 27.8 µM. Moreover, in the test on Aspergillus fumigatus, the result was inactive.

Take `CCCCCC1O[C@H]2C3=C(C(=O)[C@@]4(C/C=C(\C)C(=O)O)OC4[C@H]3O)C1C1C(CCCCC)OC=C3C(=O)C4O[C@]4(C/C=C(\C)C(=O)O)C(=O)C312` (stereo not given in full): the half-maximal inhibitory concentration (IC50) in the test with Candida albicans, with Geotrichum candidum, in the test with Staphylococcus aureus, with Escherichia coli and in the test on Streptococcus pneumoniae was greater than 50 µM in each case. The result with Aspergillus fumigatus was inactive.

`CCCCC/C=C/C1=C(CO)C(=O)C[C@](O)(C/C=C(\C)C(=O)O)[C@H]1O`: the IC50 with Candida albicans, in the test on Geotrichum candidum, with Staphylococcus aureus, in the test with Escherichia coli and with Streptococcus pneumoniae was greater than 50 µM throughout. Moreover, the result in the test on Aspergillus fumigatus was inactive.

Take `CCCCC/C=C/C1=C2COC(C)(C)O[C@H]2[C@H]2O[C@@]2(C/C=C(\C)C(=O)O)C1=O`: the IC50 in the test with Candida albicans, in the test with Geotrichum candidum, in the test on Staphylococcus aureus, in the test on Escherichia coli and in the test on Streptococcus pneumoniae was greater than 50 µM throughout. Further, the outcome in the test on Aspergillus fumigatus was inactive.

In the case of `CCC/C=C/C=C/C1=C(CO)[C@@H](O)[C@H]2O[C@@]2(C/C=C(\C)C(=O)O)C1=O`, the half-maximal inhibitory concentration (IC50) with Candida albicans, in the test with Geotrichum candidum, in the test on Staphylococcus aureus, in the test on Escherichia coli and in the test with Streptococcus pneumoniae was greater than 50 µM in each case. Moreover, the outcome in the test on Aspergillus fumigatus was inactive.

`CCC(=O)CC/C=C/C1=C(CO)[C@@H](O)[C@H]2O[C@@]2(C/C=C(\C)C(=O)O)C1=O`: the half-inhibitory concentration (IC50) in the test with Candida albicans, in the test on Geotrichum candidum, in the test with Staphylococcus aureus, with Escherichia coli and in the test with Streptococcus pneumoniae was greater than 50 µM throughout. Also, in the test on Aspergillus fumigatus, the result was inactive.

In turn, `CCCCC/C=C/C1=C(CO)[C@H](O)[C@H]2O[C@@]2(C/C=C(\C)C(=O)O)C1=O` [AMBUIC ACID] gave a half-maximal inhibitory concentration (IC50) with Staphylococcus aureus of 43.9 µM. Besides, the result with Aspergillus fumigatus was inactive.

What is called IC50 is the concentration at which inhibition is half-maximal. Higher therefore signals lower potency.

These data come from ChEMBL document CHEMBL1151814, “Ambuic acid and torreyanic acid derivatives from the endolichenic fungus Pestalotiopsis sp” (J Nat Prod, 2009).
